≈ marks a conversion by molar mass, not a printed value.
Columns and labels:
Type in all cases: functional
[1] = species on record: Mus musculus; assay: (§1) Cytotoxicity against mouse 26-L5 cells by MTT assay
How it was run: (§2)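 MTT viability read-out, run by a previously described method. Cells were highly liver-metastatic murine colon 26-L5 carcinoma and human HT-1080 fibrosarcoma.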

[2] = test system: HT-1080; assay: Cytotoxicity against human HT1080 cells by MTT assay; settings: for EC50: read-out: ED50 (the source's name); how it was run: as §2
[3] = as §1; settings: read-out: ED50 (the source's name); how it was run: as §2

Structure (SMILES) | Activity [1] | Activity [2] | EC50 [3] [µg/mL] | EC50 [2] [µg/mL]
C=C(C)C1Cc2cc(/C=C/C(=O)O)cc(CC=C(C)C)c2O1 (configuration not stated) | Not toxic | Not toxic |  | 
COc1ccc(-c2oc3cc(O)c(OC)c(O)c3c(=O)c2O)cc1 [BETULETOL] |  |  | < 8 | < 8
COc1ccc(-c2oc3cc(O)cc(O)c3c(=O)c2OC)cc1 [ERMANIN] |  |  | < 8 | < 8
COc1ccc(-c2oc3cc(O)cc(O)c3c(=O)c2O)cc1 [KAEMPFERIDE] |  |  | < 8 | < 8
COc1cc([C@@H]2OC=C(c3cc4cc(O)c(C(C)=O)cc4o3)C[C@H]2COC(C)=O)ccc1O [PROPOLIS-BENZOFURAN A] |  |  | 12.4 (≈ 27.4 µM) | 13.9 (≈ 30.7 µM)
COc1cc([C@@H]2c3c(oc4cc(C(C)=O)c(O)cc34)C(=O)C[C@H]2COC(C)=O)ccc1O [PROPOLIS-BENZOFURAN B] |  |  | 13.7 (≈ 31.2 µM) | 43.2 (≈ 98.5 µM)

From ChEMBL document CHEMBL1155590, “Two novel cytotoxic benzofuran derivatives from Brazilian propolis” (2000)
